ChEMBL document CHEMBL1145774, “Synthesis and biological effects of novel 2-amino-3-naphthoylthiophenes as allosteric enhancers of the A1 adenosine receptor” (J Med Chem, 2003)

Key:
Assay type in all cases: functional, cell-based
[1] = target: T1, Adenosine receptor A1 (Homo sapiens) (UniProt P30542); assay: Percent change in cAMP content of CHO (Chinese hamster ovary) cells expressing human Adenosine A1 receptor at 0.1 uM
T1 sequence (whole entry): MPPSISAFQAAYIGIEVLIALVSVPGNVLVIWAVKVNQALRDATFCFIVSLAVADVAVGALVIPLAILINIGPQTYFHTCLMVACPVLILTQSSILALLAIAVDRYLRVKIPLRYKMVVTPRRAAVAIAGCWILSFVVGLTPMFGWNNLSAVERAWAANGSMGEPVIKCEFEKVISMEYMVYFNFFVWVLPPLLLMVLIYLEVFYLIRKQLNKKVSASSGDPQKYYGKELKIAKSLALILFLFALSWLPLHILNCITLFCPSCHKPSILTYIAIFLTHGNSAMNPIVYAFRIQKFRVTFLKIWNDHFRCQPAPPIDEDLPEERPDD
In short: (§1)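 CHO cells stably expressing human A1 receptor (~8000 fmol/mg protein) were grown in Ham's F-12 with 10% FBS and G-418 for 48 h to confluence. HCl (50 mM final) stopped the reaction, and cAMP was measured by radioimmunoassay. Values are % change versus no-compound control, mean ± SEM of six experiments.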

[2] = target: T1, Adenosine receptor A1 (Homo sapiens); assay: Percent change in cAMP content of CHO (Chinese hamster ovary) cells expressing human Adenosine A1 receptor at 0.01 uM; in short: as §1
[3] = target: T1, Adenosine receptor A1 (Homo sapiens); assay: Percent change in cAMP content of CHO (Chinese hamster ovary) cells expressing human Adenosine A1 receptor at 1 uM; in short: as §1
[4] = target: T1, Adenosine receptor A1 (Homo sapiens); assay: Percent change in cAMP content of CHO (Chinese hamster ovary) cells expressing human Adenosine A1 receptor at 10 uM; in short: as §1

Which results are given for `Cc1sc(N)c(C(=O)c2ccc(Cl)c3ccccc23)c1C`?
Change [1]: -18%; Change [2]: 12%; Change [3]: -47%; Change [4]: -56%

Which results are given for `COc1ccc(C2SCc3c(sc(N)c3C(=O)c3cccc4ccccc34)S2)cc1` (stereo not given)?
Change [1]: 16%; Change [2]: 18%; Change [3]: 4%; Change [4]: 6%

`Cc1cc(C(=O)c2c(N)sc3c2CCN(Cc2ccccc2)C3)cc2ccccc12` was tested. Which Change [1] did it give?
The Change was 2%.

And the Change [2]?
The Change was -0%.

What about the Change [3] of the same molecule?
Its Change is -0%.

What about the Change [4] of the same molecule?
Its Change is -16%.

Which Change [1] does the source give for `Nc1sc2c(c1C(=O)c1ccc3ccccc3c1)CCN(Cc1cccnc1)C2` here?
The Change was -12%.

What about the Change [2] of the same molecule?
The Change was -8%.

And the Change [3]?
Its Change is 41%.

What about the Change [4] of the same molecule?
The Change was 56%.

`Cc1ccc(C(=O)c2c(N)sc3c2CCC3)c2ccccc12` was tested. Which Change [1] did it give?
Its Change is 4%.

And the Change [2]?
The Change was 9%.

What about the Change [3] of the same molecule?
Its Change is -17%.

And the Change [4]?
Its Change is -48%.

Which Change [1] does the source give for `Nc1sc2c(c1C(=O)c1ccc3c(c1)Cc1ccccc1-3)CCN(Cc1ccccc1)C2` here?
Its Change is -7%.

What about the Change [2] of the same molecule?
The Change was 4%.

And the Change [3]?
The Change was 8%.

And the Change [4]?
Its Change is -1%.

For `Nc1sc2c(c1C(=O)c1cccc3ccccc13)CCN(Cc1ccccc1)C2`, which Change [1] is on record?
Its Change is -7%.

What about the Change [2] of the same molecule?
Its Change is -21%.

And the Change [3]?
Its Change is -25%.

What about the Change [4] of the same molecule?
Its Change is 19%.

Which Change [1] does the source give for `Cc1ccc(C(=O)c2c(N)sc3c2CCCC3)c2ccccc12` here?
The Change was 13%.

And the Change [2]?
Its Change is 17%.

What about the Change [3] of the same molecule?
Its Change is -21%.

What about the Change [4] of the same molecule?
Its Change is -45%.

How did the Change [1] turn out when `Cc1ccc(C(=O)c2c(N)sc3c2CCN(Cc2ccccc2)C3)c2ccccc12` was run?
Its Change is -7%.

What about the Change [2] of the same molecule?
The Change was -0%.

What about the Change [3] of the same molecule?
The Change was -13%.

And the Change [4]?
Its Change is -34%.

With `Cc1sc(N)c(C(=O)c2ccc(I)c3ccccc23)c1C` as the molecule, how does the Change [1] read?
The Change was -3%.

What about the Change [2] of the same molecule?
Its Change is -5%.

What about the Change [3] of the same molecule?
The Change was -19%.

What about the Change [4] of the same molecule?
The Change was -63%.

What does the source list for `Cc1cc(C(=O)c2c(N)sc3c2CCCC3)cc2ccccc12`?
Change [1]: -9%; Change [2]: -7%; Change [3]: -8%; Change [4]: -20%

`Nc1sc2c(c1C(=O)c1ccc3ccccc3c1)CCN(Cc1cccc(Cl)c1)C2` was tested. Which Change [1] did it give?
The Change was -12%.

And the Change [2]?
The Change was 9%.

And the Change [3]?
Its Change is 7%.

What about the Change [4] of the same molecule?
The Change was -3%.

For `COc1ccc(C(=O)c2c(N)sc3c2CCCC3)c2ccccc12`, which Change [1] is on record?
Its Change is 5%.

What about the Change [2] of the same molecule?
Its Change is 5%.

What about the Change [3] of the same molecule?
The Change was -3%.

What about the Change [4] of the same molecule?
The Change was -17%.

With `Nc1sc2c(c1C(=O)c1ccc3ccccc3c1)CCC(Cc1ccccc1)C2` (stereo not given) as the molecule, how does the Change [1] read?
The Change was 10%.

What about the Change [2] of the same molecule?
The Change was 7%.

And the Change [3]?
Its Change is -9%.

What about the Change [4] of the same molecule?
The Change was 28%.

For `Nc1sc2c(c1C(=O)c1ccc3ccccc3c1)CCC(c1ccccc1)C2` (stereo not given), which Change [1] is on record?
Its Change is 5%.

And the Change [2]?
The Change was -8%.

And the Change [3]?
Its Change is 31%.

What about the Change [4] of the same molecule?
Its Change is 33%.

`Nc1sc2c(c1C(=O)c1ccc3ccccc3c1)CCN(Cc1ccc([N+](=O)[O-])cc1)C2` was tested. Which Change [1] did it give?
Its Change is 12%.

And the Change [2]?
The Change was 8%.

And the Change [3]?
The Change was 26%.

And the Change [4]?
Its Change is 26%.

What does the source list for `Cc1cc(C(=O)c2c(N)sc3c2CCCC3)cc2ccc(Cl)cc12`?
Change [1]: 1%; Change [2]: -0%; Change [3]: -11%; Change [4]: -13%

For `Cc1sc(N)c(C(=O)c2cc(C)c3ccccc3c2)c1C`, which Change [1] is on record?
The Change was -3%.

And the Change [2]?
Its Change is 4%.

And the Change [3]?
Its Change is -9%.

And the Change [4]?
The Change was -22%.

Which Change [1] does the source give for `Nc1sc2c(c1C(=O)c1ccc3c(c1)Cc1ccccc1-3)CCC2` here?
Its Change is -15%.

And the Change [2]?
The Change was -3%.

What about the Change [3] of the same molecule?
The Change was -6%.

And the Change [4]?
Its Change is -9%.

What does the source list for `Cc1cc(C(=O)c2c(N)sc3c2CCN(Cc2ccccc2)C3)cc2ccc(Cl)cc12`?
Change [1]: 1%; Change [2]: -1%; Change [3]: -5%; Change [4]: -9%

For `Cc1sc(N)c(C(=O)c2ccc(C)c3ccccc23)c1C`, which Change [1] is on record?
The Change was -8%.

And the Change [2]?
The Change was -5%.

And the Change [3]?
Its Change is -32%.

And the Change [4]?
The Change was -51%.

`Nc1sc2c(c1C(=O)c1ccc(Br)c3ccccc13)CCN(Cc1ccccc1)C2` was tested. Which Change [1] did it give?
The Change was -5%.

What about the Change [2] of the same molecule?
The Change was 18%.

What about the Change [3] of the same molecule?
Its Change is -12%.

And the Change [4]?
Its Change is -42%.

Which Change [1] does the source give for `Nc1sc2c(c1C(=O)c1ccc3ccccc3c1)CCN(Cc1ccc(F)cc1)C2` here?
Its Change is -9%.

What about the Change [2] of the same molecule?
The Change was -11%.

And the Change [3]?
Its Change is -2%.

And the Change [4]?
Its Change is -8%.

With `COc1ccc(C(=O)c2c(N)sc3c2CCN(Cc2ccccc2)C3)c2ccccc12` as the molecule, how does the Change [1] read?
Its Change is 11%.

What about the Change [2] of the same molecule?
Its Change is -0%.

What about the Change [3] of the same molecule?
Its Change is 3%.

What about the Change [4] of the same molecule?
The Change was -12%.

For `Nc1sc2c(c1C(=O)c1ccc(Cl)c3ccccc13)CCN(Cc1ccccc1)C2`, which Change [1] is on record?
The Change was -1%.

And the Change [2]?
Its Change is 3%.

What about the Change [3] of the same molecule?
The Change was -7%.

What about the Change [4] of the same molecule?
Its Change is -21%.

With `Nc1sc2c(c1C(=O)c1ccc3c(c1)Cc1ccccc1-3)CCCC2` as the molecule, how does the Change [1] read?
The Change was 6%.

And the Change [2]?
The Change was 7%.

And the Change [3]?
The Change was 7%.

What about the Change [4] of the same molecule?
Its Change is 3%.

Which results are given for `Nc1sc2c(c1C(=O)c1ccc3ccccc3c1)CCN(Cc1ccc(Cl)cc1)C2`?
Change [1]: -8%; Change [2]: -6%; Change [3]: -21%; Change [4]: -6%

Which results are given for `Nc1sc2c(c1C(=O)c1ccc(I)c3ccccc13)CCN(Cc1ccccc1)C2`?
Change [1]: 1%; Change [2]: -6%; Change [3]: -6%; Change [4]: -13%

How did the Change [1] turn out when `Cc1cc(C(=O)c2c(N)sc3c2CCC3)cc2ccc(Cl)cc12` was run?
Its Change is -14%.

What about the Change [2] of the same molecule?
The Change was 4%.

What about the Change [3] of the same molecule?
Its Change is -6%.

And the Change [4]?
Its Change is -17%.

`Nc1sc2c(c1C(=O)c1ccc3ccccc3c1)CCN(Cc1ccccc1Cl)C2` was tested. Which Change [1] did it give?
Its Change is -20%.

What about the Change [2] of the same molecule?
Its Change is -10%.

What about the Change [3] of the same molecule?
The Change was -10%.

And the Change [4]?
Its Change is -17%.

Which results are given for `Cc1sc(N)c(C(=O)c2ccc3c(c2)Cc2ccccc2-3)c1C`?
Change [1]: -17%; Change [2]: -4%; Change [3]: -10%; Change [4]: -19%

`Nc1sc2c(c1C(=O)c1cccc3ccccc13)CCC(Cc1ccccc1)C2` (stereo not given) was tested. Which Change [1] did it give?
The Change was -7%.

And the Change [2]?
The Change was -8%.

What about the Change [3] of the same molecule?
Its Change is -14%.

And the Change [4]?
The Change was -21%.

How did the Change [1] turn out when `Cc1sc(N)c(C(=O)c2ccc(Br)c3ccccc23)c1C` was run?
The Change was -1%.

And the Change [2]?
The Change was -8%.

What about the Change [3] of the same molecule?
The Change was -2%.

What about the Change [4] of the same molecule?
The Change was -60%.

With `COc1ccc(CN2CCc3c(sc(N)c3C(=O)c3ccc4ccccc4c3)C2)c(OC)c1OC` as the molecule, how does the Change [1] read?
Its Change is -1%.

What about the Change [2] of the same molecule?
Its Change is -3%.

And the Change [3]?
The Change was -10%.

What about the Change [4] of the same molecule?
The Change was 5%.

How did the Change [1] turn out when `COc1ccc(C(=O)c2c(N)sc(C)c2C)c2ccccc12` was run?
Its Change is 3%.

What about the Change [2] of the same molecule?
Its Change is 9%.

And the Change [3]?
Its Change is -5%.

And the Change [4]?
The Change was -38%.
